The record followed here is ChEMBL document CHEMBL3259520, “Structure-activity relationships studies of quinoxalinone derivatives as aldose reductase inhibitors” (Eur J Med Chem, 2014).

For assay [1], the target named is Aldo-keto reductase family 1 member B1 (Rattus norvegicus, UniProt P07943). Kind of assay: Inhibition of Wistar rat eye lens aldose reductase-2 using D-L glyceraldehyde as substrate assessed as oxidation of NADPH preincubated for 10 mins followed by substrate addition measured for 4 mins by spectrophotometric analysis.
Assay [2] concerns Aldehyde reductase AKR1A1 (Rattus norvegicus). Kind of assay: Inhibition of Wistar rat kidney aldehyde reductase-1 using D-glucuronate as substrate assessed as oxidation of NADPH at 10 uM preincubated for 10 mins followed by substrate addition measured for 4 mins by spectrophotometric analysis relative to control.
Assay [3] concerns the target Aldo-keto reductase family 1 member B1 (Rattus norvegicus) (UniProt P07943). Nature of the assay: Inhibition of Wistar rat eye lens aldose reductase-2 using D-L glyceraldehyde as substrate assessed as oxidation of NADPH at 10 uM preincubated for 10 mins followed by substrate addition measured for 4 mins by spectrophotometric analysis relative to control. Put shortly: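 ALR2 was taken from Wistar rat lens homogenate. It was fractionated with ammonium sulfate (40% and 50% supernatants, then a 75% cut), dissolved in 0.05 M NaCl, dialyzed and stored at −20 °C. The 1 mL assay ran at 30 °C with 0.10 mM NADPH solution, 0.1 M sodium phosphate pH 6.2 and D,L-glyceraldehyde substrate. Compounds were in DMSO diluted with water, 10^-5 M final, with a substrate-free blank rate subtracted.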

Consider `O=C(O)Cn1c(=O)c(/C=C/c2ccccc2)nc2ccc(Cl)cc21`, for which the IC50 in assay [1] was found to be 3.88 µM. In assay [2], the inhibition turned out to be 35%.
As to `O=c1c(N2CCN(CCN3CCOCC3)CC2)nc2ccccc2n1Cc1ccc([N+](=O)[O-])cc1`, the inhibition in assay [3] came to 23%.
Take `O=C(O)Cn1c(=O)c(Nc2ccc(F)cc2F)nc2cc([N+](=O)[O-])ccc21`: the half-inhibitory concentration (IC50) in assay [1] was 0.283 µM. The inhibition in assay [2] worked out at 41%.
Turning to `O=C(O)Cn1c(=O)c(CCc2ccccc2)nc2ccccc21`, the IC50 in assay [1] was found to be 0.143 µM. The inhibition in assay [2] was found to be 22%.
On to `O=c1c(/C=C/c2ccccc2)nc2ccccc2n1Cc1ccc([N+](=O)[O-])cc1`, for which, in assay [3], the inhibition is 30%.
Same read-out and setting: under `O=c1c(N2CCN(c3cnccn3)CC2)nc2ccccc2n1Cc1ccc([N+](=O)[O-])cc1` stands 24%.
For the compound `O=c1c(N2CCN(c3cccc(C(F)(F)F)c3)CC2)nc2ccccc2n1Cc1ccc([N+](=O)[O-])cc1`, the inhibition in assay [3] worked out at 42.9%.
In the case of `O=C(O)Cn1c(=O)c(/C=C/c2ccc(F)cc2)nc2cc(Cl)ccc21`, the IC50 in assay [1] came to 0.66 µM. The inhibition in assay [2] was determined as 25%.
For the compound `O=C(O)Cn1c(=O)c(/C=C/c2ccc(F)cc2)nc2ccccc21`, the IC50 in assay [1] is 1.43 µM. Also, in assay [2], the inhibition amounted to 47%.
Consider `CC(C)(C)NC(=O)/C=C/c1nc2ccccc2n(Cc2ccc([N+](=O)[O-])cc2)c1=O`, for which the inhibition in assay [3] was 36.2%.
As for `COc1ccc(N2CCN(c3nc4ccccc4n(Cc4ccc([N+](=O)[O-])cc4)c3=O)CC2)cc1`, the inhibition in assay [3] came out at 26%.
As for `CC(C)(C)NC(=O)/C=C/c1nc2ccccc2n(CC(=O)O)c1=O`, the IC50 in assay [1] is 1.86 µM. The inhibition in assay [2] turned out to be 25%.
The matching figures for `O=C(O)Cn1c(=O)c(/C=C/c2ccc(F)cc2)nc2cc([N+](=O)[O-])ccc21`: 0.362 µM and 25%.
For the compound `O=C(O)Cn1c(=O)c(/C=C/c2ccccc2)nc2ccccc21`, the IC50 in assay [1] turned out to be 0.82 µM. Besides, the inhibition in assay [2] was found to be 32%.
Turning to `O=c1c(-c2csc3ccccc23)nc2ccccc2n1Cc1ccc([N+](=O)[O-])cc1`, the inhibition in assay [3] turned out to be 32%.
For `O=c1c(/C=C/c2ccc(F)cc2)nc2ccccc2n1Cc1ccc([N+](=O)[O-])cc1`, in assay [3], the inhibition stood at 24%.
As to `COc1ccc(N2CCN(c3nc4ccccc4n(CC(=O)O)c3=O)CC2)cc1`, the half-maximal inhibitory concentration (IC50) in assay [1] worked out at 7.53 µM. Moreover, the inhibition in assay [2] stood at 48%.
Regarding `O=C(O)Cn1c(=O)c(CCc2ccc(F)cc2)nc2ccccc21`, in assay [1], the IC50 was 1.14 µM. The inhibition in assay [2] worked out at 40%.
